Columns and labels:
[1] = biological target: T1, recombinant mouse CRT (calreticulin) (Mus musculus, UniProt P14211); assay: Surface plasmon resonance binding to immobilized CRT; conditions: SPR, 25°C, 10 mM HEPES pH 7.4, 50 mM KCl, 0.5 mM CaCl2, 100 μM ZnCl2, 0.005% surfactant P-20; mouse CRT immobilized 3000 RU; 10 μl/min; mean ± SEM
T1 sequence (P14211 18-416): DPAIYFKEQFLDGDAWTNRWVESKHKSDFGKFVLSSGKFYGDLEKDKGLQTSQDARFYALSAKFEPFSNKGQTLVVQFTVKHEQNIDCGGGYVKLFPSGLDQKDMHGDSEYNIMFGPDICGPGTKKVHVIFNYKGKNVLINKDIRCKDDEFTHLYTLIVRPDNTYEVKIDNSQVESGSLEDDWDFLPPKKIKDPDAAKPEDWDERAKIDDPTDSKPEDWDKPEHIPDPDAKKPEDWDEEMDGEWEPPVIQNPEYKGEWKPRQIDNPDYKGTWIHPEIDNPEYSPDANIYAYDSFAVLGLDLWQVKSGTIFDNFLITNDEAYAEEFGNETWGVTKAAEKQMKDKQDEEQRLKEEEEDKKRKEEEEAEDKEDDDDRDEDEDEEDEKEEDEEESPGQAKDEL

NO signaling [2] = assay: NO signaling activation; format: cell-based; conditions: read-out: EC50 NO, Table I
[3] = system: osteoclast differentiation of DBA/1 mouse BMCs; conditions: 15-mer linear peptide; ref [10]; cited from earlier work
[4] = system: collagen-induced arthritis in mice; conditions: 15-mer SE peptidic ligand in vivo in mice; ref [10]; cited from earlier work
trypsin/chymotrypsin = conditions: linear peptidic SE ligand, completely degraded; ref [11]; cited from earlier work
[5] = system: ROS production in RAW 264.7 pre-OC cells; assay: ROS production; format: cell-based, mouse; conditions: RAW 264.7, 3 × 10^4/well, in words
Procedure, shortened: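 RAW 264.7 cells, 3×10^4 per well, exposed to various test compound concentrations and loaded with CM-H2DCFDA. Fluorescence (ex 488/em 515 nm) read every 5 min over 500 min; ROS expressed as FU/min.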

[6] = system: osteoclast differentiation of DBA/1 mouse BMCs; assay: In vitro OC differentiation, mouse bone marrow cells; format: cell-based; conditions: M-CSF + RANKL, 6 days
[7] = system: bone matrix degradation by DBA/1 mouse BMC-derived OCs; assay: Degradation of artificial; format: cell-based; conditions: 100 nM c(HS4-4), primary DBA/1 BMCs, day 15, Von Kossa
Procedure, shortened: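 Test compound (100 nM) or PBS was added to mouse BMC cultures on osteoblast-derived matrix. SaOS-2 cells (12,000/well) grew in McCoy's 5A/15% FBS; at 80–90% confluence they were switched to osteoblast differentiation medium (10% FBS, 2mM glutamine, ascorbic acid, 10mM β-glycerol phosphate) for 20–25 days, then removed with 15mM NH4OH. DBA/1 BMCs (200,000/well) received M-CSF 10 ng/ml for 2 days, then M-CSF plus RANKL 20 ng/ml. At day 15, cells were removed; remaining matrix was Von Kossa-stained, photographed and area-quantified.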

[8] = system: bovine cortical bone disks / mouse BMC-derived OCs; assay: Ex vivo degradation of bovine bone disks; format: cell-based; conditions: 100 nM c(HS4-4), mouse BMCs, 10 days, OC counts and resorption pits
Procedure, shortened: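 Bovine cortical bone disks (5-mm) were sonicated in water, stored dry, and sterilised in ethanol plus 30 min UV. Culture ran 10 days, medium renewed every other day. TRAP-positive OCs per disk were counted; cells were sonicated off in ammonium hydroxide; disks were stained with 1% toluidine blue for 30 s; pits were counted across the whole surface by reflected light. Mean ± SEM.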

[9] = system: collagen-induced arthritis in DBA/1 mice; assay: Collagen-induced arthritis: onset, incidence, arthritis score; format: in vivo, mouse; conditions: i.p.; for disease incidence: log-rank (Mantel-Cox)
[10] = system: erosive bone damage in CIA mice; assay: Micro-CT of bone damage in CIA mice; format: in vivo, mouse; conditions: all treated mice, various doses
Procedure, shortened: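 Limbs from arthritic mice fixed in 10% formalin, stored in 70% ethanol, scanned in water: 80 kV, 80 μA, 0.508 mm Al filter plus acrylic beam flattener, 1600 ms/frame, 400 views at 0.5°, 4 frames averaged, 2×2 binning, 18 μm voxels. Bone masks for carpals, tarsals, calcaneus, talus, phalanges; thresholds 2000 HU cortical, 1200 HU trabecular.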

bone damage in CIA mice = assay: X-ray radiological scoring of bone damage in CIA mice; format: in vivo, mouse; conditions: 0.8 and 8.0 ng/gm BW, N = 10, score 0-5
Procedure, shortened: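 CIA mice dosed weekly i.p. with 0.8 or 8.0 ng/gm BW test compound or PBS. Limbs X-rayed on a microradiography system (anode current 25mA, 4.5 s exposure). Coded films scored blind by a rheumatologist, front and rear paws separately, 0–5 (none to complete joint destruction). N=10.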

[11] = system: osteoclasts in CIA joint tissues; assay: OC abundance in joint tissue of CIA mice; format: in vivo, mouse; conditions: various doses incl. 'subclinical'; N=10 PBS, 5 per treatment group; TRAP
Procedure, shortened: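 Limbs from CIA mice given weekly i.p. test compound or PBS decalcified 14 days in 10% EDTA, paraffin-embedded, serially sectioned and stained for TRAP (or H&E). TRAP-positive multinucleated cells counted; total across front and rear paws and knees, mean ± SEM. N=10 PBS, 5 per treatment group.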

[12] = system: TRAP-positive mononuclear (pre-OC) bone marrow cells; assay: Pre-OC abundance in bone marrow of CIA mice; format: in vivo, mouse
Procedure, shortened: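 Fresh bone marrow cells harvested from CIA mice dosed weekly i.p. with various amounts of test compound or PBS; TRAP staining used to enumerate pre-osteoclasts.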

[13] = system: osteoclast formation of BMCs harvested from CIA mice; assay: Ex vivo OC differentiation of BMCs from treated CIA mice; format: in vivo, mouse; conditions: 6 days OC-differentiating culture, dose-dependent pattern
Procedure, shortened: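 DBA/1 mice (7 weeks) were immunised intradermally at the tail base with 100 μg chicken CII in CFA. They received test compound intraperitoneally once weekly at 0.0, 0.8, 8 or 80 ng/gm BW in 50 μl PBS. Bone marrow cells were then cultured for 6 days under OC-differentiating conditions (M-CSF 10 ng/ml; RANKL 20 ng/ml added after day 2). TRAP-positive multinucleated cells (>3 nuclei) were counted.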

NO signaling [14] = conditions: ref [11]; cited from earlier work
[15] = 80 ng/gm BW per week, N=10 per group
[16] = 800 ng/gm BW per week, N=10 per group

For 65-KDLLEQKRAAVDTYC-79 [65-79*0401], the “Affinity to CRT, ka” value [1] was 5.1 ± 4.8 ×10^4 1/Ms, the “Affinity to CRT, kd” value [1] was 7.4 ± 3.1 ×10^−3 1/s and the EC50 (NO signaling [2]) was 60 µM. For the same substance, the osteoclastogenesis activation [3] was “can activate osteoclastogenesis”, the “effect on erosive bone damage in CIA” value [4] was “enhanced erosive bone damage in collagen-induced arthritis” and the “time to complete degradation by trypsin/chymotrypsin” value (trypsin/chymotrypsin) was ≤ 30 min.

In the case of 70-QKRAA-74 [70-74*0401], the “Affinity to CRT, ka” value [1] is reported as 2.9 ± 2.9 ×10^2 1/Ms and the “Affinity to CRT, kd” value [1] is reported as 5.6 ± 5.1 ×10^−3 1/s.

In the case of cQKRAA [c(HS4-4)], the “Affinity to CRT, ka” value [1] is reported as 2.7 ± 0.5 ×10^3 1/Ms, the “Affinity to CRT, kd” value [1] is reported as 1.4 ± 0.2 ×10^−3 1/s and the EC50 (NO signaling [2]) is reported as 0.001 µM. The ROS signaling [5] was “activated ROS signaling”, the “OC differentiation (in words)” value [6] was “markedly enhanced OC differentiation in a dose-dependent manner” and the “degradation of artificial bone matrix” value [7] was “higher capacity to degrade artificial bone matrix”. For the same substance, the “degradation of bovine bone disks” value [8] was “higher capacity to degrade artificial bone matrix and bovine bone disks ex vivo”, the “CIA soft tissue disease parameters (onset, incidence, score)” value ([9]; 0.8 ng/gm BW per week) was “no effect on any of the three CIA soft tissue disease parameters” and the “CIA soft tissue disease parameters (onset, incidence, score)” value ([9]; 8.0 ng/gm BW per week) was “no effect on any of the three CIA soft tissue disease parameters”. For the same substance, the disease onset [9, 15] was “significantly facilitated disease onset”, the “mean arthritis scores (joint swelling)” value ([9]; 80 ng/gm BW per week, N=10 per group, 4-point scale per paw) was “significantly increased mean arthritis scores” and the disease incidence [9, 15] was “increased disease incidence”. For the same substance, the “mean arthritis scores, effect in the higher dose” value ([9]; 800 ng/gm BW per week ("the higher dose"), N=10 per group) was “but not in the higher dose”, the disease onset [9, 16] was “significantly facilitated disease onset” and the disease incidence [9, 16] was “increased disease incidence”. For the same substance, the “erosive bone damage (micro-CT)” value [10] was “more severe erosive bone damage”, the “bone damage (radiological score, X-ray)” value (bone damage in CIA mice) was “significantly higher bone damage” and the “OC numbers in arthritic joints” value [11] was “significantly higher numbers of OCs”. For the same substance, the “TRAP-positive pre-OC cells in bone marrow” value ([12]; 80 ng/gm BW group) was “peak effect”, the “TRAP-positive mononuclear (pre-OC) cells in bone marrow, dose dependence” value ([12]; all c(HS4-4)-treated mice) was “dose-dependent effect” and the “OCs formed ex vivo by BMCs from treated CIA mice” value [13] was “significantly higher numbers of OCs in a similar dose-dependent pattern”. For the same substance, the “NO signaling activation, concentration” value (NO signaling [14]) was “low nM concentrations”.

Reference: PMC3753203 (Journal of immunology (Baltimore, Md. : 1950), 2013)
